Experimental data from ChEMBL document CHEMBL3351984, “Structure-based design and synthesis of antiparasitic pyrrolopyrimidines targeting pteridine reductase 1” (J Med Chem, 2014).
Calls of active or inactive are those of the source. No cut-off for these calls is given here.

Tests used:
[1] = tested on: Trypanosoma brucei brucei; experiment: Antitrypanocidal activity against bloodstream forms of Trypanosoma brucei brucei Lister 427 after 6 hrs by time-kill assay; assay type: functional, organism-based
Mus musculus [2] = experiment: Toxicity in ICR mouse assessed as clinical signs at 10 mg/kg, ip; assay type: organism-based; set-up: dose 10 mg/kg, route intraperitoneal; settings: in vivo
Mus musculus [3] = experiment: Toxicity in ICR mouse assessed as fatality at 100 mg/kg, ip; assay type: organism-based; set-up: dose 100 mg/kg, route intraperitoneal; settings: in vivo
In short: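 Maximum tolerated dose study in mice at 10, 30 and 100 mg/kg, scoring clinical signs and fatality.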

[4] = tested on: Trypanosoma brucei brucei; experiment: Antitrypanocidal activity against Trypanosoma brucei brucei Lister 427 infected in ICR mouse assessed as reduction in parasitemia at 30 mg/kg, ip qd administered 24 hrs post infection for 4 consecutive days; assay type: functional, organism-based; set-up: dose 30 mg/kg
Mus musculus [5] = experiment: Toxicity in ICR mouse assessed as transient clinical signs at 30 mg/kg, ip; assay type: organism-based; set-up: dose 30 mg/kg, route intraperitoneal; settings: in vivo

SMILES | Activity [1] | further results
Nc1nc(N)c(C(C[N+](=O)[O-])c2ccc(F)cc2)c(=O)[nH]1 (stereo unspecified) | inactive | –
N#Cc1c[nH]c2nc(N)nc(N)c12 | inactive | –
COc1nc(N)nc2[nH]cc(C#N)c12 | inactive | –
Nc1nc(N)c2c(-c3ccccc3)c(-c3ccccc3)[nH]c2n1 | inactive | –
CC(C)Oc1nc(N)nc(N)c1C(C[N+](=O)[O-])c1ccc(F)cc1 (stereo unspecified) | inactive | –
Cc1ccc(C(C[N+](=O)[O-])c2c(N)nc(N)nc2N)cc1 (stereo unspecified) | inactive | –
Nc1nc(N)c(C(C[N+](=O)[O-])c2ccc(F)cc2)c(N)n1 (stereo unspecified) | inactive | –
Nc1nc2[nH]cc(CCc3ccccc3)c2c(=O)[nH]1 | inactive | –
Nc1nc2[nH]c(-c3ccccc3)c(-c3ccccc3)c2c(=O)[nH]1 | inactive | –
Nc1nc(N)c(C(C[N+](=O)[O-])c2ccccc2)c(=O)[nH]1 (stereo unspecified) | inactive | –
Nc1nc2[nH]c(-c3ccc(F)cc3)c(-c3ccccc3)c2c(=O)[nH]1 | inactive | –
Nc1nc(N)c(C(C[N+](=O)[O-])c2ccc(F)cc2)c(NC2CCCCC2)n1 (stereo unspecified) | inactive | –
N#Cc1c(-c2cccc(C=O)c2)[nH]c2nc(N)nc(N)c12 | inactive | –
Nc1nc(N)c(C(CCc2ccccc2)C[N+](=O)[O-])c(=O)[nH]1 (stereo unspecified) | inactive | –
Nc1nc(N2CCSCC2)c2cc[nH]c2n1 | inactive | –
Nc1nc2[nH]c(-c3ccc(CCCN4CCOCC4)cc3)c(-c3ccccc3)c2c(=O)[nH]1 | inactive | –
CC(C)COc1nc(N)nc(N)c1C(C[N+](=O)[O-])c1ccc(F)cc1 (stereo unspecified) | inactive | –
Nc1nc(N)c(C(C[N+](=O)[O-])c2ccccc2)c(N)n1 (stereo unspecified) | inactive | –
N#Cc1c[nH]c2nc(N)nc(N3CCSCC3)c12 | inactive | –
Nc1nc(N)c2c(-c3ccccc3)c(-c3ccc(F)cc3)[nH]c2n1 | inactive | Activity (Mus musculus [2]): Non-toxic; Activity (Mus musculus [3]): Toxic; Activity [4]: Active; Activity (Mus musculus [5]): Toxic
Cc1ccc(C(C[N+](=O)[O-])c2c(N)nc(N)[nH]c2=O)cc1 (stereo unspecified) | inactive | –
Nc1nc(N)c(C(CCc2ccccc2)C[N+](=O)[O-])c(N)n1 (stereo unspecified) | inactive | –
